Type in all cases: functional
Assay [1] has as its system Streptococcus pneumoniae. In words: Minimum inhibitory concentration was evaluated in vitro against Streptococcus pneumoniae SV-1. Summed up: (§1)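 Standard microtitration broth assay against a panel of 10 Gram-positive and Gram-negative organisms. MIC read in µg/mL and averaged over multiple experiments.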
Assay [2] concerns Providencia rettgeri. The experiment in a line: Minimum inhibitory concentration was evaluated in vitro against Providencia rettgeri M1771. Put shortly:
as §1

For assay [3], the system named is Staphylococcus aureus. In words: Minimum inhibitory concentration was evaluated in vitro against Staphylococcus aureus UC 76. Put shortly:
as §1

For assay [4], the system named is Klebsiella pneumoniae. In words: Minimum inhibitory concentration was evaluated in vitro against Klebsiella pneumoniae MGH2. Put shortly:
as §1

The subject of assay [5] is Escherichia coli. The experiment in a line: Antibacterial activity against Escherichia coli Vogel after oral administration in mouse. The note with it: for ED50: Escherichia coli, po, read-out: PD50.
Assay [6] deals with Escherichia coli. The experiment in a line: Antibacterial activity in vitro against Escherichia coli Vogel. Put shortly: as §1
Assay [7] has as its system Pseudomonas aeruginosa. In words: Minimum inhibitory concentration was evaluated in vitro against Pseudomonas aeruginosa UI-18. Put shortly:
as §1

Assay [8] has as its system Streptococcus pyogenes. In words: Compounds were evaluated in vivo for antibacterial activity for mouse protection against Streptococcus pyogenes C 203 after oral administration. The conditions noted are these: for ED50: Streptococcus pyogenes, C 203, po, read-out: PD50.
Assay [9] has as its system Enterococcus faecalis. In words: Minimum inhibitory concentration was evaluated in vitro against Enterococcus faecalis MGH-2. Put shortly: as §1
Assay [10] deals with Staphylococcus aureus. The experiment in a line: Minimum inhibitory concentration was evaluated in vitro against Staphylococcus aureus H 228. Summed up:
as §1

Assay [11] concerns Streptococcus pyogenes. In words: Minimum inhibitory concentration was evaluated in vitro against Streptococcus pyogenes C 203. Put shortly:
as §1

Assay [12] concerns Enterobacter cloacae. The experiment in a line: Minimum inhibitory concentration in vitro against Enterobacter cloacae MA 2646.
The test system of assay [13] is Escherichia coli. The experiment in a line: Antibacterial activity against Escherichia coli Vogel after subcutaneous administration in mouse. The note with it: for ED50: Escherichia coli, sc, read-out: PD50.
Assay [14] relates to Streptococcus pyogenes. In words: Antibacterial activity measured as mouse protection against Streptococcus pyogenes C 203 after subcutaneous administration. The note with it: for ED50: Streptococcus pyogenes, C 203, sc, read-out: PD50.
[15] abbreviates: Streptococcus pneumoniae, read-out: MIC.
Where [16] appears, read: Providencia rettgeri, read-out: MIC.
The mark [17] stands for this setting: Staphylococcus aureus, read-out: MIC.
Setting [18] is: Klebsiella pneumoniae, read-out: MIC.
[19] abbreviates: Escherichia coli, read-out: MIC.
Setting [20] is: Pseudomonas aeruginosa, read-out: MIC.
[21] abbreviates: Enterococcus faecalis, read-out: MIC.
[22] abbreviates: Streptococcus pyogenes, read-out: MIC.
The mark [23] stands for this setting: Enterobacter cloacae, read-out: MIC.

In brackets after ≈: the same amount, converted by molar mass.

These results are taken from ChEMBL document CHEMBL1126988, “Quinolone antibacterials containing the new 7-[3-(1-aminoethyl)-1- pyrrolidinyl] side chain: the effects of the 1-aminoethyl moiety and its stereochemical configurations on potency and in vivo efficacy” (J Med Chem, 1993).

For `CC(N)C1CCN(c2c(F)cc3c(=O)c(C(=O)O)cn(C4CC4)c3c2F)C1` (racemic), the minimal inhibitory concentration (MIC) (commonly the lowest concentration found to suppress growth) was 0.006 µg/mL (≈ 0.0159 µM) in assay [1] (setting [15]); 0.025 µg/mL (≈ 0.0662 µM) in assay [2] (setting [16]); 0.003 µg/mL (≈ 0.00795 µM) in [3] (setting [17]); 0.013 µg/mL (≈ 0.0344 µM) in assay [4] (setting [18]); 0.013 µg/mL (≈ 0.0344 µM) in assay [6] (setting [19]); 0.4 µg/mL (≈ 1.06 µM) in assay [7] (setting [20]). The MIC in assay [9] (setting [21]) was 0.006 µg/mL (≈ 0.0159 µM); in assay [10] (setting [17]), 0.013 µg/mL (≈ 0.0344 µM); in assay [11] (setting [22]), 0.006 µg/mL (≈ 0.0159 µM); in assay [12] (setting [23]) it was 0.013 µg/mL (≈ 0.0344 µM). The ED50 is 2 mg/kg in assay [5], 0.4 mg/kg in assay [8], 0.3 mg/kg in assay [13] and 0.1 mg/kg in [14].
Turning to `CC1(CN)CCN(c2c(F)c(N)c3c(=O)c(C(=O)O)cn(C4CC4)c3c2F)C1` (stereo not drawn), the MIC amounted to 0.003 µg/mL (≈ 0.00765 µM) in assay [1] (setting [15]); 0.2 µg/mL (≈ 0.51 µM) in assay [2] (setting [16]); 0.003 µg/mL (≈ 0.00765 µM) in [3] (setting [17]); 0.1 µg/mL (≈ 0.255 µM) in assay [4] (setting [18]); 0.2 µg/mL (≈ 0.51 µM) in assay [6] (setting [19]); 0.8 µg/mL (≈ 2.04 µM) in [7] (setting [20]). Moreover, the MIC in [9] (setting [21]) was 0.025 µg/mL (≈ 0.0637 µM); in assay [10] (setting [17]), 0.013 µg/mL (≈ 0.0331 µM); in assay [11] (setting [22]), 0.013 µg/mL (≈ 0.0331 µM); in assay [12] (setting [23]), 0.1 µg/mL (≈ 0.255 µM). Moreover, the PD50 in assay [5] was determined as 9 mg/kg. Besides, the ED50 is 8 mg/kg in assay [8], 1 mg/kg in [13] and 1 mg/kg in assay [14].
As to `CNCC1CCN(c2cc3c(cc2F)c(=O)c(C(=O)O)cn3C2CC2)C1` (stereo not drawn), the minimal inhibitory concentration (MIC) in [1] (setting [15]) amounted to 0.05 µg/mL (≈ 0.139 µM); in [2] (setting [16]), 0.4 µg/mL (≈ 1.11 µM); in [3] (setting [17]), 0.025 µg/mL (≈ 0.0696 µM); in assay [4] (setting [18]) it was 0.2 µg/mL (≈ 0.556 µM); in assay [6] (setting [19]), 0.1 µg/mL (≈ 0.278 µM); in assay [7] (setting [20]) it was 0.8 µg/mL (≈ 2.23 µM). For the same molecule, the MIC came out at 0.1 µg/mL (≈ 0.278 µM) in assay [9] (setting [21]), 0.2 µg/mL (≈ 0.556 µM) in assay [10] (setting [17]), 0.05 µg/mL (≈ 0.139 µM) in [11] (setting [22]) and 0.2 µg/mL (≈ 0.556 µM) in assay [12] (setting [23]). For the same molecule, the ED50 in [5] was 35 mg/kg; in assay [8], more than 50 mg/kg; in assay [13] it was 2 mg/kg; in assay [14], 5 mg/kg.
For the molecule `CCNCC1CCN(c2nc3c(cc2F)c(=O)c(C(=O)O)cn3C2CC2)C1` (stereo not drawn), the minimal inhibitory concentration (MIC) in assay [1] (setting [15]) is 0.1 µg/mL (≈ 0.267 µM); in assay [2] (setting [16]), 0.8 µg/mL (≈ 2.14 µM); in [3] (setting [17]), 0.05 µg/mL (≈ 0.134 µM); in assay [4] (setting [18]), 0.2 µg/mL (≈ 0.534 µM); in assay [6] (setting [19]), 0.1 µg/mL (≈ 0.267 µM); in assay [7] (setting [20]) it was 0.8 µg/mL (≈ 2.14 µM). The MIC in [9] (setting [21]) was 0.1 µg/mL (≈ 0.267 µM); in assay [10] (setting [17]) it was 0.1 µg/mL (≈ 0.267 µM); in assay [11] (setting [22]), 0.2 µg/mL (≈ 0.534 µM); in assay [12] (setting [23]), 0.2 µg/mL (≈ 0.534 µM). In addition, the ED50 in assay [5] worked out at 7 mg/kg; in assay [8], 17 mg/kg; in assay [13], 1 mg/kg; in assay [14] it was 8 mg/kg.
Take `CCN[C@@H](C)[C@@H]1CCN(c2nc3c(cc2F)c(=O)c(C(=O)O)cn3C2CC2)C1`: the MIC in assay [1] turned out to be 0.1 µg/mL (≈ 0.257 µM); in assay [2] it was 1.6 µg/mL (≈ 4.12 µM); in assay [3], 0.1 µg/mL (≈ 0.257 µM); in assay [4] it was 0.4 µg/mL (≈ 1.03 µM); in [6], 0.2 µg/mL (≈ 0.515 µM); in assay [7], 3.1 µg/mL (≈ 7.98 µM). Also, the MIC was determined as 0.2 µg/mL (≈ 0.515 µM) in [9], 0.2 µg/mL (≈ 0.515 µM) in assay [10], 0.4 µg/mL (≈ 1.03 µM) in [11] and 0.2 µg/mL (≈ 0.515 µM) in assay [12]. For the same molecule, the PD50 in [5] was 3 mg/kg; in assay [8], 15 mg/kg; in assay [13], 1 mg/kg; in [14] it was 9 mg/kg.
As to `NCC1CCN(c2c(F)c(N)c3c(=O)c(C(=O)O)cn(C4CC4)c3c2F)C1` (stereo not drawn), the MIC in [1] (setting [15]) stood at 0.003 µg/mL (≈ 0.00793 µM); in assay [2] (setting [16]), 0.05 µg/mL (≈ 0.132 µM); in assay [3] (setting [17]) it was 0.003 µg/mL (≈ 0.00793 µM); in assay [4] (setting [18]), 0.025 µg/mL (≈ 0.0661 µM); in [6] (setting [19]) it was 0.013 µg/mL (≈ 0.0344 µM); in assay [7] (setting [20]) it was 0.1 µg/mL (≈ 0.264 µM). The minimum inhibitory concentration (MIC) in assay [9] (setting [21]) came out at 0.013 µg/mL (≈ 0.0344 µM); in assay [10] (setting [17]) it was 0.006 µg/mL (≈ 0.0159 µM); in assay [11] (setting [22]), 0.003 µg/mL (≈ 0.00793 µM); in assay [12] (setting [23]) it was 0.025 µg/mL (≈ 0.0661 µM). Besides, the ED50 in assay [5] came to 12 mg/kg; in [8], 11 mg/kg; in assay [13], 1 mg/kg; in [14], 0.6 mg/kg.
As to `CN[C@H](C)[C@@H]1CCN(c2c(F)cc3c(=O)c(C(=O)O)cn(C4CC4)c3c2OC)C1`, the MIC in assay [1] (setting [15]) stood at 0.013 µg/mL (≈ 0.0322 µM); in assay [2] (setting [16]) it was 0.4 µg/mL (≈ 0.991 µM); in assay [3] (setting [17]) it was 0.013 µg/mL (≈ 0.0322 µM); in assay [4] (setting [18]), 0.2 µg/mL (≈ 0.496 µM); in assay [6] (setting [19]), 0.1 µg/mL (≈ 0.248 µM); in assay [7] (setting [20]) it was 3.1 µg/mL (≈ 7.68 µM). The MIC in assay [9] (setting [21]) is 0.05 µg/mL (≈ 0.124 µM); in assay [10] (setting [17]), 0.05 µg/mL (≈ 0.124 µM); in assay [11] (setting [22]), 0.025 µg/mL (≈ 0.062 µM); in assay [12] (setting [23]) it was 0.1 µg/mL (≈ 0.248 µM). Moreover, the ED50 stood at 12 mg/kg in assay [5], 4 mg/kg in [8], 3 mg/kg in assay [13] and 1 mg/kg in [14].
